# Target: Sodium-dependent dopamine transporter (Rattus norvegicus) (UniProt P23977)
# Assay: Binding affinity to Dopamine transporter (DAT) using [3H]WIN-35428 at 1 uM
# In short: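 Rat striatal membranes (male Sprague-Dawley, 200-225 g) in modified Krebs-HEPES buffer, pH 7.4. Each tube held 2.5 mg tissue (original wet weight) and 1.5 nM [3H]WIN 35,428. Membranes were preincubated 5 min with or without 1 μM test compound, in triplicate, then incubated 60 min on ice. Nonspecific binding was taken with 0.1 mM cocaine·HCl. Filtration through BSA-presoaked GF/B filters, scintillation counting.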
# Chain of Sodium-dependent dopamine transporter (Rattus norvegicus) (P23977 whole entry): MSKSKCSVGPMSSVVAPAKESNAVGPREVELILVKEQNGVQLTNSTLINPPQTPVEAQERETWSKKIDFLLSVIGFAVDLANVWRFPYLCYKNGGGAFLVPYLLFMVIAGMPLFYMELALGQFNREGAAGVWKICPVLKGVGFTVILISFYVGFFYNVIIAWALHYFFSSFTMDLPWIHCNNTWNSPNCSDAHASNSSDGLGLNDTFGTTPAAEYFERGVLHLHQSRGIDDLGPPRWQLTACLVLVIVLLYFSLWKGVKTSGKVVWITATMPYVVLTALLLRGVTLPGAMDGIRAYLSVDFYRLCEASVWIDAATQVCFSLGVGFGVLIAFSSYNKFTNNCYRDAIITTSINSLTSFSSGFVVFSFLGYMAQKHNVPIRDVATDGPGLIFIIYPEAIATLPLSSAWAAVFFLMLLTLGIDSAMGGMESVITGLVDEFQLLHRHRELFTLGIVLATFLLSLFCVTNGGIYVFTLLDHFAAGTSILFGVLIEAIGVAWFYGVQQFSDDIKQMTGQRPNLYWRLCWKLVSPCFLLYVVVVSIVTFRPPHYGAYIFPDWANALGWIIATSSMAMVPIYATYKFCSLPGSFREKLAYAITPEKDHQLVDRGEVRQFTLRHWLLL
row,SMILES,Specific binding [%]
1,CCCCN(CCCC)CCC(=O)c1cc(-c2ccccc2)oc1-c1ccccc1,93.4
2,O=C1c2ccccc2CC1CN1CCCCC1 (stereo not given),89.9
3,c1ccc(C(CN2CCCCC2)OCc2cccs2)cc1 (stereo not given),42.1
4,CC(C(OC(=O)C1c2ccccc2-c2ccccc21)c1ccccc1)N(C)C (stereo not given),19
5,CC(CN1CCCC1)OC(=O)C(c1ccccc1)C1C=CCC1 (stereo not given),49.7
6,Clc1ccc(C2NCCNCc3ccccc32)cc1 (stereo not given),54.3
7,COc1cc(NCCN(CC(C)C)CC(C)C)c2ncccc2c1,81.6
8,c1ccc2c(CN3CCOCC3)c[nH]c2c1,88.1
9,CCOC(=O)N1CCN(Cc2c[nH]c3ccccc23)CC1,88.5
10,O=C1N2CCNc3ccccc3C(c3ccccc3)N1CC2 (stereo not given),55.8
11,CN1CCC(OC(c2ccccc2)c2ccc(Cl)cc2)C1 (stereo not given),8.43

# Target: Sodium-dependent dopamine transporter (Rattus norvegicus, UniProt P23977)
# Sequence (P23977 whole entry): as above
row,SMILES,Ki [nM]
1,CN1C2CCC1[C@@H](CCCO)[C@@H](c1ccccc1)C2 (stereo not given in full),11
2,COC(=O)C1C2CC[C@H](C[C@@H]1c1ccc(Cl)cc1)N2C (stereo not given in full),2
3,CN(C)C/C=C(\c1cccnc1)c1cccc(Br)c1,11200
4,CCCC[C@H]1CC2[C@@H](CC(=O)OC)[C@@H](Cc3ccccc3)CC1N2C (stereo not given in full),8510
5,COC(=O)CCCC[C@@H]1C2CCC(C[C@@H]1c1ccccc1)N2C (stereo not given in full),30.2
6,COc1ccc(C(O[C@H]2C[C@H]3CC[C@@H](C2)N3C)c2ccccc2)cc1 (stereo not given in full),79.4
7,c1ccc2sc(C3(N4CCCCC4)CCCCC3)cc2c1,10
8,CN1C2CCC1[C@@H](/C=C/CO)[C@@H](c1ccccc1)C2 (stereo not given in full),16.2
9,O=C(OCCN1CCOCC1)C1(c2ccccc2)CCCCC1,5370
10,CC[C@H]1CC2[C@@H](CC(=O)OC)[C@@H](Cc3ccccc3)CC1N2C (stereo not given in full),309
11,COC(=O)CC[C@@H]1C2CCC(C[C@@H]1c1ccccc1)N2C (stereo not given in full),22.9
12,CC(=O)[C@@H]1C2CCC(C[C@@H]1OC(=O)c1ccccc1)N2C (stereo not given in full),191
13,COc1ccccc1OC(CCN)c1ccccc1 (stereo not given),562
14,CN1C2CCC1[C@@H](CCCc1ccccc1)[C@@H](c1ccccc1)C2 (stereo not given in full),16.2
15,CCC(=O)[C@@H]1C2CCC(C[C@@H]1OC(=O)c1ccccc1)N2C (stereo not given in full),309
16,COC(=O)C[C@@H]1C2C[C@H](C)C(C[C@@H]1Cc1ccccc1)N2C (stereo not given in full),214
17,CCC[C@H]1CC2[C@@H](CC(=O)OC)[C@@H](Cc3ccccc3)CC1N2C (stereo not given in full),4170

row,SMILES,Ki [nM]
1,CN1C2CCC1[C@@H](CCC(=O)c1ccccc1)[C@@H](c1ccccc1)C2 (stereo not given in full),28.2
2,CN1[C@@H]2CC[C@H]1C[C@@H](OC(c1ccccc1)c1ccc(Cl)c(Cl)c1)C2 (stereo not given in full),21.4
3,COC(=O)[C@@H]1C2CC[C@H](C[C@@H]1c1ccccc1)N2C,87.1
4,COc1ccc2c(c1)CN(C)CC2c1ccc(Cl)c(Cl)c1 (stereo not given) [DICLOFENSINE],7.08
5,COC(=O)/C=C/CC[C@@H]1C2CCC(C[C@@H]1c1ccccc1)N2C (stereo not given in full),20
6,COC(=O)/C=C/[C@@H]1C2CCC(C[C@@H]1c1ccccc1)N2C (stereo not given in full),21.9
7,C[C@@H]1CN(CCCn2c3ccccc3c3ccccc32)C[C@H](C)N1 [RIMCAZOLE],105
8,COC(=O)[C@@H]1C2CC[C@H](C[C@@H]1c1ccc(C)cc1)N2C,5.01
9,CC(C)OC(=O)[C@@H]1C2CC[C@H](C[C@@H]1c1ccc(I)cc1)N2C,3.98
10,CC(NC(C)(C)C)C(=O)c1cccc(Cl)c1 (stereo not given) [BUPROPION],372
11,COC(=O)CC(c1ccccc1)C1CCCCN1 (stereo not given),186
12,NC12CCC(c3ccccc3)(CC1)CC2,83.2
13,CN1[C@@H]2CC[C@H]1C[C@@H](OC(c1ccccc1)c1ccccc1N)C2 (stereo not given in full) [AMINOBENZTROPINE],1860
14,CN1[C@@H]2CC[C@H]1C[C@@H](OC(c1ccccc1)c1cccc(C(F)(F)F)c1)C2 (stereo not given in full),191
15,COC(=O)[C@@H]1C2CC[C@H](C[C@@H]1c1ccc(I)cc1)N2C,2.09
16,CCCN1CCCC(c2ccc(O)cc2)C1 (stereo not given),562
17,COC(=O)C[C@@H]1C2C[C@H](Cc3ccccc3)C(C[C@@H]1Cc1ccccc1)N2C (stereo not given in full),3090

# Source: ChEMBL document CHEMBL1132952, “2D QSAR modeling and preliminary database searching for dopamine transporter inhibitors using genetic algorithm variable selection of Molconn Z descriptors” (J Med Chem, 2000)
